Data as given in ChEMBL document CHEMBL4406921, “Discovery of Axelopran (TD-1211): A Peripherally Restricted μ-Opioid Receptor Antagonist” (ACS Med Chem Lett, 2019).

target: Delta-type opioid receptor (Homo sapiens, UniProt P41143); assay: Displacement of [3H]-DPN from recombinant human delta opioid receptor expressed in CHO-K1 cell membranes by radioligand binding assay; settings: not given
Method in brief: (§1)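 Membranes from CHO-K1 cells stably transfected with human recombinant μ or δ receptor, or guinea pig κ receptor; competition with [3H]-DPN radioligand; affinity reported as pKi.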

Sequence of Delta-type opioid receptor (P41143 whole entry): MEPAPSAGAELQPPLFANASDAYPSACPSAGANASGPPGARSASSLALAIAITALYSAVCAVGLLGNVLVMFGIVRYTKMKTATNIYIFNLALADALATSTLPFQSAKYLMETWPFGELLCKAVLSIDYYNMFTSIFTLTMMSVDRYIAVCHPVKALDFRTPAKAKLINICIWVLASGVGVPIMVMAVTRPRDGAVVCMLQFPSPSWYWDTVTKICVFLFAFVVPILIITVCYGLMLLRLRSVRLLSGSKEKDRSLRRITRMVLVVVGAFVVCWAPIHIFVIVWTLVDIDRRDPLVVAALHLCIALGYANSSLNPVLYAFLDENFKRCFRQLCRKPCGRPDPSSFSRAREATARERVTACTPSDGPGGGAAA

Q: For `CCC(CC)CN(CCN1[C@@H]2CC[C@H]1C[C@@H](c1cccc(C(N)=O)c1)C2)C(=O)CO`, which Ki is on record?
A: The Ki was 12.6 nM.

Q: Which Ki does the source give for `NC(=O)c1cccc([C@H]2C[C@H]3CC[C@@H](C2)N3CCN(CC2CCC2)C(=O)CO)c1` here?
A: Its Ki is 31.6 nM.

Q: Which Ki does the source give for `CCC(CC)CN(CCCN1[C@@H]2CC[C@H]1C[C@@H](c1cccc(C(N)=O)c1)C2)C(=O)CO` here?
A: Its Ki is 3.16 nM.

Q: With `CC(=O)N(CCN1[C@@H]2CC[C@H]1C[C@@H](c1cccc(C(N)=O)c1)C2)CC1CCCCC1` as the molecule, how does the Ki read?
A: The Ki was 1.58 nM.

Q: For `NC(=O)c1cccc([C@H]2C[C@H]3CC[C@@H](C2)N3CCN(CC2CCCCC2)C(=O)Cc2nnn[nH]2)c1`, which Ki is on record?
A: The Ki was 3.16 nM.

Q: Which Ki does the source give for `CCC(CC)CN(CCCCN1[C@@H]2CC[C@H]1C[C@@H](c1cccc(C(N)=O)c1)C2)C(=O)CO` here?
A: Its Ki is 20 nM.

target: Kappa-type opioid receptor (Cavia porcellus, UniProt P41144); assay: Displacement of [3H]-DPN from guinea pig kappa opioid receptor expressed in CHO-K1 cell membranes by radioligand binding assay; settings: not given; method in brief: as §1
Sequence (P41144 whole entry): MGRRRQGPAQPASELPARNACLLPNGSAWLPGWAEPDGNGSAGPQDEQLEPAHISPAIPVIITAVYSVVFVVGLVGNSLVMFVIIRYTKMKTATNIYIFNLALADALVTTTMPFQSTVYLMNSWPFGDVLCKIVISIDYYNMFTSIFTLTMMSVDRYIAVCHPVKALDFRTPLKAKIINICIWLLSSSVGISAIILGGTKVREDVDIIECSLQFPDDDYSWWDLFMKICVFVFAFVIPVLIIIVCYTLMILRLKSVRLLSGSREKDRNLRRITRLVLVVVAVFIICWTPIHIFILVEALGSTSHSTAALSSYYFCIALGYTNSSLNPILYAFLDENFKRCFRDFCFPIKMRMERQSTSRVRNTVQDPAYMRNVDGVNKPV

Q: Which Ki does the source give for `CCC(CC)CN(CCN1[C@@H]2CC[C@H]1C[C@@H](c1cccc(C(N)=O)c1)C2)C(=O)CO` here?
A: The Ki was 0.126 nM.

Q: For `NC(=O)c1cccc([C@H]2C[C@H]3CC[C@@H](C2)N3CCN(CC2CCC2)C(=O)CO)c1`, which Ki is on record?
A: The Ki was 0.631 nM.

Q: With `CCC(CC)CN(CCCN1[C@@H]2CC[C@H]1C[C@@H](c1cccc(C(N)=O)c1)C2)C(=O)CO` as the molecule, how does the Ki read?
A: The Ki was 0.2 nM.

Q: Which Ki does the source give for `CC(=O)N(CCN1[C@@H]2CC[C@H]1C[C@@H](c1cccc(C(N)=O)c1)C2)CC1CCCCC1` here?
A: Its Ki is 0.126 nM.

Q: For `NC(=O)c1cccc([C@H]2C[C@H]3CC[C@@H](C2)N3CCN(CC2CCCCC2)C(=O)Cc2nnn[nH]2)c1`, which Ki is on record?
A: The Ki was 1.58 nM.

tested on: not listed separately; assay: Permeability coefficient, Kp in human Caco2 cells; assay type: ADME, cell-based; settings: Caco-2, read-out: Kp

Q: Which Papp does the source give for `O=C1CC[C@@]2(O)[C@H]3Cc4ccc(O)c5c4[C@@]2(CCN3CC2CC2)[C@H]1O5` [NALTREXONE] here?
A: Its Papp is 84 ×10⁻⁶ cm/s.

Q: For `CCC(CC)CN(CCN1[C@@H]2CC[C@H]1C[C@@H](c1cccc(C(N)=O)c1)C2)C(=O)CO`, which Papp is on record?
A: The Papp was 32 ×10⁻⁶ cm/s.

Q: For `NC(=O)c1cccc([C@H]2C[C@H]3CC[C@@H](C2)N3CCN(CC2CCC2)C(=O)CO)c1`, which Papp is on record?
A: The Papp was 14 ×10⁻⁶ cm/s.

Q: With `CCC(CC)CN(CCCN1[C@@H]2CC[C@H]1C[C@@H](c1cccc(C(N)=O)c1)C2)C(=O)CO` as the molecule, how does the Papp read?
A: Its Papp is 20 ×10⁻⁶ cm/s.

Q: With `NC(=O)c1cccc([C@H]2C[C@H]3CC[C@@H](C2)N3CCN(CC2CCCCC2)C(=O)Cc2nnn[nH]2)c1` as the molecule, how does the Papp read?
A: Its Papp is under 1 ×10⁻⁶ cm/s.

tested on: not listed separately; assay: Half life in rat liver microsomes at 3 uM; assay type: ADME, Microsome; settings: not given

Q: Which half-life at 3 µM does the source give for `CCC(CC)CN(CCN1[C@@H]2CC[C@H]1C[C@@H](c1cccc(C(N)=O)c1)C2)C(=O)CO` here?
A: The half-life at 3 µM was 1.5 h.

Q: For `NC(=O)c1cccc([C@H]2C[C@H]3CC[C@@H](C2)N3CCN(CC2CCC2)C(=O)CO)c1`, which half-life at 3 µM is on record?
A: Its half-life at 3 µM is 1.5 h.

Q: For `CCC(CC)CN(CCCN1[C@@H]2CC[C@H]1C[C@@H](c1cccc(C(N)=O)c1)C2)C(=O)CO`, which half-life at 3 µM is on record?
A: The half-life at 3 µM was 1.48 h.

Q: Which half-life at 3 µM does the source give for `CC(=O)N(CCN1[C@@H]2CC[C@H]1C[C@@H](c1cccc(C(N)=O)c1)C2)CC1CCCCC1` here?
A: Its half-life at 3 µM is 1.23 h.

Q: With `NC(=O)c1cccc([C@H]2C[C@H]3CC[C@@H](C2)N3CCN(CC2CCCCC2)C(=O)Cc2nnn[nH]2)c1` as the molecule, how does the half-life at 3 µM read?
A: The half-life at 3 µM was 1.5 h.

Q: Which half-life at 3 µM does the source give for `CCC(CC)CN(CCCCN1[C@@H]2CC[C@H]1C[C@@H](c1cccc(C(N)=O)c1)C2)C(=O)CO` here?
A: The half-life at 3 µM was 1.5 h.

tested on: Mus musculus; assay: Inhibition of morphine-induced delays in gastric emptying in po dosed ICR mouse administered via gavage pretreated with compound and 30 mins later injected with morphine followed 5 mins later by ingestion of test meal and measured after 60 mins; assay type: functional; settings: read-out: ID50 (the source's name)
Method in brief: (§2)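 Mice dosed orally; reversal of morphine-induced delay in intestinal transit, delay in gastric emptying, or hot plate antinociception measured; dose-dependent responses fitted to give ID50 in mg/kg.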

Q: Which ED50 does the source give for `O=C1CC[C@@]2(O)[C@H]3Cc4ccc(O)c5c4[C@@]2(CCN3CC2CC2)[C@H]1O5` [NALTREXONE] here?
A: The ED50 was 0.5 mg/kg.

tested on: Mus musculus; assay: Inhibition of morphine-induced delays in intestinal transit in po dosed ICR mouse administered via gavage pretreated with compound and 30 mins later injected with morphine followed 5 mins later by ingestion of test meal and measured after 60 mins; assay type: functional; settings: read-out: ID50 (the source's name); method in brief: as §2

Q: With `O=C1CC[C@@]2(O)[C@H]3Cc4ccc(O)c5c4[C@@]2(CCN3CC2CC2)[C@H]1O5` [NALTREXONE] as the molecule, how does the ED50 read?
A: The ED50 was 0.6 mg/kg.

target: T1, Mu-type opioid receptor (Homo sapiens, UniProt P35372); assay: Antagonist activity at human recombinant mu opioid receptor expressed in CHO-K1 cell membranes assessed as intrinsic activity at 10 pM to 20 uM incubated for 30 mins in presence of Eu-GTP by DELFIA GTP binding assay relative to DAMGO; settings: not given
T1 sequence (P35372 whole entry): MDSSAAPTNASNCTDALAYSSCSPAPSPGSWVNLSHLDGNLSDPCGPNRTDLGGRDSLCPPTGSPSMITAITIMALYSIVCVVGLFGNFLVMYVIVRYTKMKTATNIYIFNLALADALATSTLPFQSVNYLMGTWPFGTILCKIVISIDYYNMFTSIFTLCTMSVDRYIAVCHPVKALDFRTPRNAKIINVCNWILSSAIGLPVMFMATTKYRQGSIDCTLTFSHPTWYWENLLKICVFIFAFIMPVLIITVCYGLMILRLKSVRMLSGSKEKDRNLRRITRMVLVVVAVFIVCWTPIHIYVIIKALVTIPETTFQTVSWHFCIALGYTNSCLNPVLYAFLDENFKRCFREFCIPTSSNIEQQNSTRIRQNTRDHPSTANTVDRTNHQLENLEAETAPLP

Q: Which Intrinsic activity does the source give for `CCC(CC)CN(CCN1[C@@H]2CC[C@H]1C[C@@H](c1cccc(C(N)=O)c1)C2)C(=O)CO` here?
A: The Intrinsic activity was 9%.

Q: With `NC(=O)c1cccc([C@H]2C[C@H]3CC[C@@H](C2)N3CCN(CC2CCC2)C(=O)CO)c1` as the molecule, how does the Intrinsic activity read?
A: Its Intrinsic activity is 13%.

Q: With `CCC(CC)CN(CCCN1[C@@H]2CC[C@H]1C[C@@H](c1cccc(C(N)=O)c1)C2)C(=O)CO` as the molecule, how does the Intrinsic activity read?
A: Its Intrinsic activity is 3%.

Q: For `CC(=O)N(CCN1[C@@H]2CC[C@H]1C[C@@H](c1cccc(C(N)=O)c1)C2)CC1CCCCC1`, which Intrinsic activity is on record?
A: Its Intrinsic activity is -1%.

Q: For `NC(=O)c1cccc([C@H]2C[C@H]3CC[C@@H](C2)N3CCN(CC2CCCCC2)C(=O)Cc2nnn[nH]2)c1`, which Intrinsic activity is on record?
A: The Intrinsic activity was 0%.

Q: For `CCC(CC)CN(CCCCN1[C@@H]2CC[C@H]1C[C@@H](c1cccc(C(N)=O)c1)C2)C(=O)CO`, which Intrinsic activity is on record?
A: The Intrinsic activity was -1%.

tested on: not listed separately; assay: Half life in human liver microsomes at 3 uM; assay type: ADME, Microsome; settings: not given

Q: Which half-life at 3 µM does the source give for `CCC(CC)CN(CCN1[C@@H]2CC[C@H]1C[C@@H](c1cccc(C(N)=O)c1)C2)C(=O)CO` here?
A: Its half-life at 3 µM is 1.5 h.

Q: Which half-life at 3 µM does the source give for `NC(=O)c1cccc([C@H]2C[C@H]3CC[C@@H](C2)N3CCN(CC2CCC2)C(=O)CO)c1` here?
A: Its half-life at 3 µM is 1.5 h.

Q: For `CCC(CC)CN(CCCN1[C@@H]2CC[C@H]1C[C@@H](c1cccc(C(N)=O)c1)C2)C(=O)CO`, which half-life at 3 µM is on record?
A: Its half-life at 3 µM is 1.5 h.

Q: Which half-life at 3 µM does the source give for `CC(=O)N(CCN1[C@@H]2CC[C@H]1C[C@@H](c1cccc(C(N)=O)c1)C2)CC1CCCCC1` here?
A: Its half-life at 3 µM is 1.05 h.

Q: With `NC(=O)c1cccc([C@H]2C[C@H]3CC[C@@H](C2)N3CCN(CC2CCCCC2)C(=O)Cc2nnn[nH]2)c1` as the molecule, how does the half-life at 3 µM read?
A: The half-life at 3 µM was 1.5 h.

Q: For `CCC(CC)CN(CCCCN1[C@@H]2CC[C@H]1C[C@@H](c1cccc(C(N)=O)c1)C2)C(=O)CO`, which half-life at 3 µM is on record?
A: Its half-life at 3 µM is 0.35 h.

target: T1, Mu-type opioid receptor; assay: Displacement of [3H]-DPN from recombinant human mu opioid receptor expressed in CHO-K1 cell membranes by radioligand binding assay; settings: not given; method in brief: as §1

Q: For `CCC(CC)CN(CCN1[C@@H]2CC[C@H]1C[C@@H](c1cccc(C(N)=O)c1)C2)C(=O)CO`, which Ki is on record?
A: The Ki was 0.158 nM.

Q: With `NC(=O)c1cccc([C@H]2C[C@H]3CC[C@@H](C2)N3CCN(CC2CCC2)C(=O)CO)c1` as the molecule, how does the Ki read?
A: The Ki was 1.58 nM.

Q: Which Ki does the source give for `CC(=O)N(CCN1[C@@H]2CC[C@H]1C[C@@H](c1cccc(C(N)=O)c1)C2)CC1CCCCC1` here?
A: Its Ki is 0.1 nM.

Q: Which Ki does the source give for `NC(=O)c1cccc([C@H]2C[C@H]3CC[C@@H](C2)N3CCN(CC2CCCCC2)C(=O)Cc2nnn[nH]2)c1` here?
A: Its Ki is 0.398 nM.

Q: With `CCC(CC)CN(CCCCN1[C@@H]2CC[C@H]1C[C@@H](c1cccc(C(N)=O)c1)C2)C(=O)CO` as the molecule, how does the Ki read?
A: Its Ki is 0.631 nM.

tested on: Mus musculus; assay: Inhibition of morphine-induced antinociceptive activity in po dosed ICR mouse administered via gavage pretreated with compound and 30 mins later injected with morphine and measured after 30 mins by hot plate test; assay type: functional; settings: read-out: ID50 (the source's name); method in brief: as §2

Q: Which ED50 does the source give for `O=C1CC[C@@]2(O)[C@H]3Cc4ccc(O)c5c4[C@@]2(CCN3CC2CC2)[C@H]1O5` [NALTREXONE] here?
A: The ED50 was 0.82 mg/kg.

tested on: not listed separately; assay: Half life in dog liver microsomes at 3 uM; assay type: ADME, Canis lupus familiaris, Microsome; settings: not given

Q: For `CCC(CC)CN(CCN1[C@@H]2CC[C@H]1C[C@@H](c1cccc(C(N)=O)c1)C2)C(=O)CO`, which half-life at 3 µM is on record?
A: Its half-life at 3 µM is 1.25 h.

Q: Which half-life at 3 µM does the source give for `NC(=O)c1cccc([C@H]2C[C@H]3CC[C@@H](C2)N3CCN(CC2CCC2)C(=O)CO)c1` here?
A: Its half-life at 3 µM is 1.5 h.

Q: For `CCC(CC)CN(CCCN1[C@@H]2CC[C@H]1C[C@@H](c1cccc(C(N)=O)c1)C2)C(=O)CO`, which half-life at 3 µM is on record?
A: Its half-life at 3 µM is 1.5 h.

Q: With `CC(=O)N(CCN1[C@@H]2CC[C@H]1C[C@@H](c1cccc(C(N)=O)c1)C2)CC1CCCCC1` as the molecule, how does the half-life at 3 µM read?
A: Its half-life at 3 µM is 0.267 h.

Q: Which half-life at 3 µM does the source give for `NC(=O)c1cccc([C@H]2C[C@H]3CC[C@@H](C2)N3CCN(CC2CCCCC2)C(=O)Cc2nnn[nH]2)c1` here?
A: Its half-life at 3 µM is 1.5 h.

Q: With `CCC(CC)CN(CCCCN1[C@@H]2CC[C@H]1C[C@@H](c1cccc(C(N)=O)c1)C2)C(=O)CO` as the molecule, how does the half-life at 3 µM read?
A: Its half-life at 3 µM is 1.5 h.
